L major viab = Leishmania major promastigote growth inhibition, primary screen; Leishmania major promastigotes, resazurin fluorescence viability; inhibition, % at 10 µM; 200,000 tested, 9% active; AID 1063, 2008; in the data active = inhibition above about 50%;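 note: promastigotes grown with compound for 44 hours at 28 °C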
Diaphorase inh = diaphorase inhibitors and chemical oxidizers, primary screen, counter-screen for diaphorase-coupled primary assays, biochemical, uHTS, resorufin fluorescence; diaphorase resazurin-to-resorufin fluorescence, NADH, 16 min; bacterial (C. kluyveri) enzyme, not human; inhibition, % at 20 µM; 190,000 tested, 0.69% active; AID 1217, 2008;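 active = primary screen inhibition at 20 µM above a set limit, cut at about 50% in these data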
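Test system: diaphorase enzyme from Clostridium kluyveri; amount: diaphorase at 0.14 U/mL in enzyme working solution; detection: fluorescence of resorufin formed from resazurin, Ex 544/Em 590 nm; times: reaction incubation of 16 min at room temperature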
WT yeast gro inh = growth inhibition of WT strain, primary screen, mitochondrial fusion inhibitor project, WT and mutant strains, chemical genetic; mitochondrial fusion phenotypic screen; inhibition, % at 10 µM; 190,000 tested, 2.1% active; AID 1362, 2008; in the data active = inhibition above about 58%; tested in S. cerevisiae
KCC2 mod = KCC2 cotransporter modulators, thallium flux, primary screen, cell-based, HEK293 KCC2, FluoZin-2 fluorescence, MLSMR; Solute carrier family 12 member 5 (Homo sapiens), Q9H2X9; KCC2 cells, thallium flux FluoZin-2 fluorescence; B-score of Tl+ flux slope (higher = more flux/activation; lower = inhibition) at 10 µM; 190,000 tested, 2.2% active;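 active = thallium flux slope and its plate-corrected score both differing from the plate sample mean at a set confidence after two filtering rounds, in either direction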;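 note: slope of fluorescence scaled to starting intensity during 10 to 20 s after thallium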
ROMK primary = ROMK potassium channel modulators, primary screen, cell-based, thallium flux, MLSMR library; ATP-sensitive inward rectifier potassium channel 1 (Homo sapiens), P48048; Tet-inducible ROMK, thallium flux fluorescence; actives lie on both sides; B-score at 10 µM; 130,000 tested, 2% active; AID 1918, 2009;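 active = signal ratio slope over the read window, or its plate-corrected B-score, at least 3 SD from the plate mean, either direction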;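 note: B-score of the F/F0 ratio slope over 7 to 12 s after thallium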
Target sequence (P48048 whole entry, looked up): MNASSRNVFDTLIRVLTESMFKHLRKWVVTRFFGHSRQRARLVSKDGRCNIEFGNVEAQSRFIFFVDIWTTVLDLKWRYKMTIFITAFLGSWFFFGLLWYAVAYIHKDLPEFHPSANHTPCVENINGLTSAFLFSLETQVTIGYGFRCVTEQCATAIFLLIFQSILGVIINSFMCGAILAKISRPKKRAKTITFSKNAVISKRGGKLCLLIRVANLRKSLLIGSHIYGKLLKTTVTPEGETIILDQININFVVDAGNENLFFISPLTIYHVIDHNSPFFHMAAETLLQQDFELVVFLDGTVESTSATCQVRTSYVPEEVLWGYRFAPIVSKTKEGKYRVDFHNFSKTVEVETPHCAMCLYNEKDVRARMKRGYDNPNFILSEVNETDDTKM
Diaphorase act = compounds boosting diaphorase resazurin reduction – biochemical, uHTS, resorufin fluorescence, counter-screen for diaphorase-coupled primary assays, primary screen | Diaphorase/resazurin coupled assay, 16 min; active compounds read high; 1 = vehicle wells, 0 = NADH-free wells | activation factor at 20 µM | 190,000 tested, 0.005% active;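 active = diaphorase activity raised at least twofold by the compound at 20 µM; inactive = activation factor below 2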
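Assay system: bacterial diaphorase enzyme (C. kluyveri) / Input: enzyme 0.07 U/mL final / Medium: 50 mM HEPES pH 7.4 with 4.542 mM MgCl2, 0.005% Tween 20 / Doses: single compound dose of 20 µM, 1% DMSO final / Incubation: 16 min enzyme reaction, ambient temperature / Signal: fluorescence, excitation 544 nm and emission 590 nm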
KCC2 secondary = KCC2 modulators in sodium-free buffer, confirmation, cell-based, HEK293 KCC2, thallium flux, secondary assay; shares compounds with KCC2 mod; 3,700 tested, 15% active; normalised thallium flux (F/F0 slope) at 10 µM; FluoZin2 fluorescence; active compounds read high;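 active = thallium flux slope above the same plate's solvent-only control mean plus 3 SD; inconclusive = the two replicate wells disagree; inactive = no significant difference from solvent-only control wells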
KCC2 bumet counter = thallium flux persisting under bumetanide in KCC2 cells, confirmation, counter-screen for KCC2 modulator project, cell-based, HEK293 KCC2, FluoZin2, secondary assay 3; 3,700 tested, 49% active; normalized thallium flux at 10 µM; shares compounds with KCC2 mod; AID 1714, 2009; HEK293-KCC2 + bumetanide/ouabain; active compounds read high;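 active = thallium entry rate above the same plate's blocked-transporter control wells by more than 3 SD; inconclusive = the two repeat wells disagree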;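 note: raw slope of fluorescence over initial fluorescence between 10 and 20 s after thallium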
KCC2 sec2 = KCC2 modulators without ouabain present, confirmation, cell-based, HEK293 KCC2, thallium flux, FluoZin2, secondary assay 2; shares compounds with KCC2 mod; thallium flux FluoZin2 fluorescence; actives lie on both sides; F/F0 rise rate, 10–20 s post-thallium; normalized thallium flux at 10 µM; 3,700 tested, 23% active; AID 1715, 2009;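 active = thallium flux slope more than 3 SD above or below the plate's solvent-only control mean, mostly below; inconclusive = the two repeat wells disagreed; inactive = no significant shift from solvent-only controls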
HEK293 Tl flux = thallium flux modulation in parental HEK cells, confirmation, counter-screen for KCC2 modulator project, cell-based, counterscreen 1; shares compounds with KCC2 mod; HEK293 parental cells, thallium flux FluoZin2, ouabain; baseline-ratio fluorescence slope, 10–20 s after thallium; thallium flux rate (normalised fluorescence) at 10 µM; 3,700 tested, 46% active; AID 1716, 2009;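 active = thallium flux rate significantly above the same plate's solvent-only control wells, beyond their mean plus 3 SD; inconclusive = the two replicate wells gave conflicting results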
KCC2 retest ouab = KCC2 inhibitors and activators, ouabain retest, confirmation, HEK-KCC2 cells | HEK293-KCC2, thallium flux FluoZin2 fluorescence; bidirectional: low = inhibitor, high = activator | raw Tl+ flux slope (below DMSO = inhibition, above = activation) at 10 µM | 3,700 tested, 48% active | shares compounds with KCC2 mod;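 active = thallium flux slope beyond 3 SD from same-plate DMSO control mean in most replicates, usually higher, sometimes lower; inconclusive = repeat tests gave conflicting results; inactive = no significant difference from controls in most replicates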;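 note: slope of initial-normalized fluorescence between seconds 10 and 20 after thallium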
HEK293 Tl flux2 = native HEK Tl+ uptake effects, second counter-screen – HEK cells, counterscreen 2, counter-screen for KCC2 modulator project, confirmation; shares compounds with KCC2 mod; HEK293 parental, thallium flux FluoZin-2 fluorescence slope; thallium flux slope at 10 µM; 3,700 tested, 33% active; AID 1718, 2009;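 active = thallium flux slope above the same plate's solvent-control mean plus 3 SD in both duplicate wells; inconclusive = duplicate wells that disagreed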;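 note: run without ouabain in cells lacking the KCC2 cotransporter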
Numbers stand for hits; i = inactive; ? = inconclusive; nt = no result given. Rows were chosen to be rich in hits. Some 12% of all compounds tested hit in one or more screens of this group.

SMILES	L major viab	Diaphorase inh	WT yeast gro inh	KCC2 mod	ROMK primary	Diaphorase act	KCC2 secondary	KCC2 bumet counter	KCC2 sec2	HEK293 Tl flux	KCC2 retest ouab	HEK293 Tl flux2
c1ccc(-n2cnc3cc(NCc4ccncc4)ccc32)cc1	i	i	i	-4.4	i	i	i	i	0.025	i	?	i
O=[N+]([O-])c1cccc(/C=N/NC2=NS(=O)(=O)c3ccccc32)c1	i	i	i	-3.8	i	i	i	?	i	i	i	i
CSc1nc(=S)cc(C)[nH]1	nt	nt	nt	16	nt	nt	i	0.018	0.039	0.022	0.028	0.023
O=C(Nc1ccc(Nc2ccccc2)cc1)c1ccc(Br)o1	i	i	i	-5.7	nt	i	?	i	i	i	0.013	?
Cc1nn(-c2ccccc2)c2nc(-c3cccs3)cc(C(=O)NN)c12	i	i	i	i	i	i	nt	nt	nt	nt	nt	nt
Nc1nnc(SCC(=O)c2ccc3c(c2)NC(=O)CO3)s1	i	i	i	i	i	i	nt	nt	nt	nt	nt	nt
CC1CN(C(=O)c2cccc(COc3ccccc3Cl)c2)CC(C)O1 (centres undefined)	i	i	i	i	i	i	nt	nt	nt	nt	nt	nt
CCCCCCCCCCC(=O)NNC(=O)c1c(O)c2ccccc2n(CC)c1=O	i	i	i	5.2	i	i	i	0.015	i	0.0099	i	i
Cc1ccnc(NC(=S)NC(=O)c2ccco2)c1	i	i	i	7.5	nt	i	0.015	0.057	i	0.02	0.046	0.013
O=C(CN1CCN(CC(=O)Nc2ccccc2Cl)CC1)Nc1ccc2c(c1)OCCO2	i	i	i	nt	i	i	nt	nt	nt	nt	nt	nt
O=C(c1ccccc1)N1CCCC(c2ccc(Cl)cc2)=N1	i	i	i	nt	nt	i	nt	nt	nt	nt	nt	nt
O=C(Nc1ccccc1)c1cc2c(=O)c3ccccc3oc2nc1C(F)(F)F	i	i	i	i	nt	i	nt	nt	nt	nt	nt	nt
CCOC(=O)C(Cc1ccccc1)C(=O)Nc1cccc2ccccc12 (centres undefined)	i	i	i	i	i	i	nt	nt	nt	nt	nt	nt
O=C(CSc1ccc(Cl)cc1)Nc1ccc(N2CCN(c3ccccc3)CC2)c(F)c1	i	i	i	i	nt	i	nt	nt	nt	nt	nt	nt
COc1ccc(C(=O)C2CN(c3ccccc3)CC2c2ccc(Cl)cc2)cc1 (centres undefined)	i	i	i	i	nt	i	nt	nt	nt	nt	nt	nt
Cc1ccc2nc(NC(=S)NC(=O)c3ccco3)sc2c1	i	i	i	64	i	i	0.024	0.15	0.057	0.084	0.076	0.042
O=C(CSc1nnc(-c2ccccc2F)n1C1CC1)Nc1cccnc1Cl	i	i	i	i	i	i	nt	nt	nt	nt	nt	nt
COCCn1c(SCC(=O)Nc2cccc(C(=O)OC)c2)nc2ccccc2c1=O	i	i	i	nt	nt	i	nt	nt	nt	nt	nt	nt
CCOc1ccc(NC(=O)CC2C(=O)N(CC)C(=S)N2NC(=O)c2ccncc2)cc1 (centres undefined)	nt	nt	nt	i	i	nt	nt	nt	nt	nt	nt	nt
CCNC(=S)NN=C1CCC(C(C)(C)C)CC1 (centres undefined)	i	i	i	3.3	i	i	i	0.0066	i	0.0092	i	i
CCc1nc2c(c(=O)[nH]1)C1(CCCC1)Cc1ccccc1-2	i	i	i	nt	i	i	i	i	i	i	i	i
O=C(CSc1nccc(=O)[nH]1)N1CCc2ccccc2C1	i	i	i	-4.9	i	i	i	i	0.023	i	0.015	i
Cc1ccc2c(c1)nnn2C1CCN(S(=O)(=O)c2cccc(S(=O)(=O)N(C)C)c2)CC1	i	i	i	nt	i	i	i	i	?	i	?	i
S=C(N/N=C/c1ccc2ncccc2c1)Nc1ccccc1	i	i	i	6.5	i	i	i	0.021	i	0.011	i	0.014
Cc1ccc([N+](=O)[O-])cc1NC(=S)NC(=O)c1cccs1	i	i	i	i	nt	i	nt	nt	nt	nt	nt	nt
SMILES	L major viab	Diaphorase inh	WT yeast gro inh	KCC2 mod	ROMK primary	Diaphorase act	KCC2 secondary	KCC2 bumet counter	KCC2 sec2	HEK293 Tl flux	KCC2 retest ouab	HEK293 Tl flux2
O=C(NC(=S)Nc1ccc(CN2CCOCC2)cc1)c1ccc(-c2cccc(Cl)c2)o1	nt	nt	nt	i	i	nt	nt	nt	nt	nt	nt	nt
O=C(Nc1ccc(Cl)c(Cl)c1)Nc1ccccc1C(=O)O	i	i	i	-4.5	i	i	i	?	0.024	i	i	i
CC1CC(NC(=O)CC#N)CC(C)(C)C1 (centres undefined)	nt	nt	nt	i	nt	nt	nt	nt	nt	nt	nt	nt
O=C(O)/C(=C\c1cccc(F)c1)c1ccc(S(=O)(=O)N2CCCCC2)s1	i	i	i	-5.6	nt	i	i	i	i	i	0.014	i
OCc1nc2ccccc2n1/N=C/c1cccs1	nt	nt	nt	i	i	nt	nt	nt	nt	nt	nt	nt
FC(F)(F)c1ccc(Cl)c(NC(=S)N/N=C/c2ccccc2C(F)(F)F)c1	i	i	i	4.9	i	i	i	0.014	?	0.014	?	0.013
CCOC(=O)N1CCN(C(=O)c2ccc3c(=O)n(-c4ccc(OC)cc4)c(=S)[nH]c3c2)CC1	i	i	i	-3.6	nt	i	i	i	i	?	i	i
CSCC(=O)N1CCCC(CNC(=O)c2ccc(-c3ccccc3)cc2)C1 (centres undefined)	i	i	i	-6.3	i	i	i	i	0.03	i	0.015	i
CCn1c(SC/C=C/c2ccccc2)nnc1-c1cccs1	i	i	i	nt	nt	i	nt	nt	nt	nt	nt	nt
Cc1[nH]c2ccccc2c1/C=C/c1nc2ccccc2c(=O)n1CCO	i	i	i	-4.2	i	i	i	0.0024	i	i	?	i

Assay outcomes (PubChem)
